DDE Tn6 FP inh = DD(E)-Tn6 binding inhibition, primary FP screen | P02675 | Fibrin DD(E) TRITC-Tn6 fluorescence polarization displacement | inhibition, % at 8.3 µM | 0.21% of 370,000 active;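 active means inhibition above a per-campaign cutoff: mean of compounds within control limits plus 3 SD, cut at about 15% in these data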;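 further: 0% = median of all compound wells on the plate and 100% = blocking peptide control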
MT1-MMP act inh = MT1-MMP (human) activation inhibition. P50281. HT1080 RFP-PRO-GFP cells, GFP/RFP ratio fluorescence, overnight; percent of plate control window, DMSO zero. GFP/RFP ratio change, % at 20 µM. 0.061% of 360,000 active. AID 651647;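 active means GFP/RFP ratio change of at least 30% with cell ATP level not reduced by more than half and red fluorescence within 50% of control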
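Test system: HT1080 RFP-PRO-GFP cells; Benchmarks: DMSO and RFP-L50D-GFP cell wells; Timing: cells overnight before dosing, compound overnight, 37 °C, 5% CO2; Compound: one 20 µM compound dose with 1% DMSO; Read-out: GFP/RFP fluorescence ratio.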
ADAM17 inh = ADAM17 inhibition, QFRET primary screen | inhibition, % at 6.95 µM | recombinant ADAM17, EDANS/DABCYL FRET peptide cleavage | 0.83% of 370,000 active;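 active means inhibition above the mean of compounds lying between control limits plus 3 SD, set per campaign, cut at about 8.5% in these data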;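 further: 0% = DMSO-only wells as the low control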
ADAM10 inh = inhibitors of human ADAM10; O14672; recombinant ADAM10, EDANS/DABCYL FRET peptide cleavage, 3 h; inhibition, % at 7 µM; 0.62% of 370,000 active;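 active means inhibition above a per-campaign cutoff equal to the mean of compounds falling between control-based bounds plus 3 SD, cut at about 20% in these data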;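 further: 0% = DMSO wells while the 100% control is not disclosed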
DDE Tn7 FP inh = inhibitors of Tn7 peptide binding to human fibrin DD(E) | P02675 | FP displacement of FITC-Tn7 peptide from fibrin DD(E); 0% = median of compound wells per plate | inhibition, % at 8.3 µM | 0.13% of 370,000 active;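 active means inhibition above the mean of compounds falling within the control limits plus 3 SD of them, cut at about 14% in these data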;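 further: 0% = plate median of compound wells and 100% = 10 µM Aha-Tn7 peptide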
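Also added: labelled Tn7 tracer, 0.1 µM; Assay system: human fibrin DD(E) protein; Amount: 2 µM fibrin DD(E); Schedule: 10 min compound pre-incubation, 3 h probe incubation at room temperature; Repeats: one replicate per compound; Read-out basis: percent inhibition; Measured by: fluorescence polarization of the labelled Tn7 tracer.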
ADAM10 confirm = human ADAM10 inhibition, confirmation | ADAM10 QFRET peptide cleavage, EDANS fluorescence | 1% of 2,100 active | shares compounds with ADAM10 inh | inhibition, % at 6.95 µM;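 active means inhibition above about 20% chosen separately for each screening run, limit read from the data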;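 further: 0% = DMSO wells and 100% = marimastat wells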
ADAM17 ctr = inhibits human ADAM17 in ADAM10 exosite counter-screen | shares compounds with ADAM10 inh | ADAM17 QFRET peptide cleavage, EDANS fluorescence | inhibition, % at 6.95 µM | 0.5% of 2,100 active;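 active means mean triplicate inhibition above the solvent-only control wells' mean plus 3 SD, cut at about 12% in these data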;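 further: 0% = DMSO wells and 100% = marimastat wells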
* hit, by the source's call; . = no result shown. This is a sample that favours compounds with a hit; in the whole collection about 1.6% have one here.

SMILES	DDE Tn6 FP inh	MT1-MMP act inh	ADAM17 inh	ADAM10 inh	DDE Tn7 FP inh	ADAM10 confirm	ADAM17 ctr
Fc1ccc(-c2n[nH]c(=S)n2N=Cc2cccc(OCc3ccccc3)c2)cc1	-6.3	.	2.0	4.8	-11.2	.	.
C[C@@H]1[C@@H](O)C[C@@]2(C[C@H](O)c3cc(Cl)cc(Cl)c3O2)O[C@H]1c1ccccc1Cl	-3.0	.	6.3	25.8*	-10.1	4.8	1.7
COc1ccc(NC(=O)Cn2nnc(-c3ccccc3N)n2)cc1OC	5.8	-2.9	-0.9	0.8	8.8	.	.
COc1ccc(-c2noc(-c3ccccc3C(=O)Nc3cccc(OC)c3)n2)cc1	1.9	-0.1	6.8	25.0*	13.4	2.9	0.7
COC(=O)c1ccc2c(C3(c4c[nH]c5ccccc45)CCN(C(=O)OC(C)(C)C)CC3)c[nH]c2c1	-8.0	.	-18.0	-82.3	2.4	.	.
Cc1ccc(S(=O)(=O)N(C)C)cc1NC(=O)COc1ccccc1C(=O)Nc1ccccc1	0.7	0.5	5.8	3.7	3.1	.	.
CC(=O)N1c2ccccc2C(=O)NCC1C(=O)NC(C)(C)C (configuration not stated)	-2.3	.	-13.9	-43.8	-2.6	.	.
CCCc1c(Cc2cccc(F)c2)ncn1CCc1ccccc1OC	3.1	.	-0.6	45.8*	-0.2	1.4	0.8
COc1ccc(-c2nn(-c3ccccc3)cc2CNC(=O)c2cccc([N+](=O)[O-])c2)cc1	3.8	1.5	8.3	20.9*	-2.5	4.3	1.3
O=C(Nc1cccc(F)c1)O[C@@H]1CC[C@@]23CCCN2C(=O)CCC[C@H]3C1	-0.7	.	-5.4	-7.4	3.9	.	.
O=C(NNc1ccccc1)C(=O)NNS(=O)(=O)c1ccc(CCCl)cc1	-5.5	-2.6	10.6*	35.0*	-5.3	13.3	0.9
COCCCN1C(=O)[C@H](CC(=O)N2CCOCC2)[C@]2(C(=O)OC)CCCCC=C12	3.0	.	-1.3	-1.9	7.8	.	.
COc1ccc(NC(=O)CN(C)C(=O)c2cn(-c3ccccc3)nc2-c2ccc(OC)cc2)cc1	-2.4	-0.1	7.1	25.7*	-0.5	0.5	0.5
C=CCN1CCc2cc(O)c(O)cc2C(c2ccccc2)C1 (configuration not stated)	7.2	2.4	-1.8	20.9*	7.8	-2.3	0.2
CC(C)(C)n1nc(C2CC2)cc1NC(=O)Nc1ccccc1	-6.4	.	-4.6	-9.6	3.4	.	.
CC1(C(=O)N2CCC(CC3CC(c4cccc(Br)c4)=NO3)(C(=O)NCC3CCCCC3)CC2)CC1 (configuration not stated)	-1.8	-2.4	4.1	25.3*	-0.8	0.1	2.7
CCCNC(=O)C(Cc1cccc(OC)c1)NC(=O)c1ccc(C(C)(C)C)cc1 (configuration not stated)	-1.6	2.2	0.8	82.6*	-4.4	0.2	0.1
CO[C@@H]1[C@H](O)CC[C@]2(O)CN(c3ccc(F)cc3)[C@](C)([C@H](O)CC=C(C)C)[C@@H]12	-0.2	.	1.7	-6.0	-12.6	.	.
Cc1nc2ccc(NS(=O)(=O)c3ccccc3Cl)cc2s1	2.9	-3.7	-9.2	-5.0	6.6	.	.
CCOC(=O)C1C(=O)C=C(C)C(C(=O)OCC)C1c1cccc([N+](=O)[O-])c1 (configuration not stated)	-5.2	2.2	1.4	20.0*	6.8	2.1	0.0
CC[C@@]12C(=O)N(c3cccc(Br)c3)C(=O)N1[C@H](c1cccc(C)c1)[C@@H]1C(=O)N(Cc3ccccc3)C(=O)[C@@H]12	-4.3	-1.0	7.9	20.7*	-0.5	5.2	1.5

Assay outcomes from PubChem BioAssay.
